# Assay outcomes from PubChem.
# OXTR agonist: human OXTR agonists, primary screen, fluorescence, CHO-OTR cells, Fluo-8 calcium. Oxytocin receptor (Homo sapiens), P30559. Fluo-8 calcium fluorescence; normalized: DMSO 0%, oxytocin 100%. activation, % at 3 µM. actives 0.32% (n = 320,000). AID 2435, 2010;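 active = activation above the mean of all tested compounds plus 3 SD, cutoff set per screening run, cut at about 20% in these data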;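 also: peak over basal fluorescence ratio from a 100 s FLIPR kinetic read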
# Target sequence (P30559 whole entry, looked up): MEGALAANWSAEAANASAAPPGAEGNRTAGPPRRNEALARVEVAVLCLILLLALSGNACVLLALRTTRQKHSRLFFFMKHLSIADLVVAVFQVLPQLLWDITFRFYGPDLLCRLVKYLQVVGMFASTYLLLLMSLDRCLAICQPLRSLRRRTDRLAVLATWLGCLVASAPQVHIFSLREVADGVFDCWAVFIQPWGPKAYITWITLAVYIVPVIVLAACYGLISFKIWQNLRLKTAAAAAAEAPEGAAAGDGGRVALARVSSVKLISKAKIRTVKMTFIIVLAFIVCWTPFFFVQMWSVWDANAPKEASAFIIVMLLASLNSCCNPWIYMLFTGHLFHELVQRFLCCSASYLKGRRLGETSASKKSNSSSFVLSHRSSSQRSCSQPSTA
# V1aR counter: agonists of human V1a receptor, primary screen, counter-screen for OXTR agonist project, fluorescence, CHO-V1R cells. actives 0.25% (n = 320,000). AID 2797, 2010. Fluo-8 calcium fluorescence, agonist mode; 0% DMSO, 100% 3 nM vasopressin. activation, % at 3 µM. Vasopressin V1a receptor (Homo sapiens), P37288;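 active = activation above the mean activation of all tested compounds plus 3 SD, per screening run, cut at about 20% in these data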;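 also: signal is peak over basal fluorescence ratio across a 100 second FLIPR read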
# TAAR1 agonist: human TAAR1 agonists, primary screen, Fluo-8 calcium fluorescence, CHO RD-HGA16 cells; activation, % at 3 µM; Trace amine-associated receptor 1 (Homo sapiens), Q96RJ0; vehicle wells 0%, saturating PEA agonist 100%; AID 624467, 2012; actives 0.99% (n = 360,000);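 active = activation above the mean activation of all test compounds in the run plus 3 SD, cut at about 38% in these data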
#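 Benchmarks: low control DMSO, high control PEA (EC100); System: CHO RD-HGA16 cells carrying human TAAR1 plus Gα16; Detection: Fluo-8 fluorescence, 5 s baseline then 140 s kinetic read; Schedule: 17-24 h plating, Fluo-8 75 min 37 °C, 30 min RT; Read-out basis: % activation from peak over basal fluorescence ratio, DMSO-to-PEA scaled.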
# OXTR potentiate: human OXTR potentiators, primary screen, fluorescence, CHO-OTR cells, Fluo-8 calcium. activation, % at 3 µM. Oxytocin receptor (Homo sapiens), P30559. Fluo-8 calcium fluorescence, potentiator mode; 0% = oxytocin EC15, 100% = EC100. AID 2445, 2010. actives 0.061% (n = 320,000);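 active = activation above that plate's cutoff, the mean activation of tested compounds plus 3 SD, cut at about 6.6% in these data, passing the limit was not always enough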;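 also: 100% uses oxytocin at 75 nM as the full agonist control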
#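 System: human OTR in CHO cells; Also added: sub-maximal oxytocin, roughly EC15; Timing: compound 6 min at room temperature before oxytocin, 100 s read; Technique: Fluo-8 intracellular calcium fluorescence, ex 470-495, em 515-575 nm; Controls: oxytocin EC15 low and EC100 high; Replication: singlicate.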
# TAAR1 antag: human TAAR1 antagonists, primary screen, Fluo-8 calcium fluorescence, CHO RD-HGA16 cells. Trace amine-associated receptor 1 (Homo sapiens), Q96RJ0. antagonist. inhibition, % at 3 µM. actives 1.5% (n = 360,000). AID 624466, 2012;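 active = inhibition above a per-plate cutoff, the mean inhibition of test compounds on that plate plus 3 SD, cut at about 49% in these data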;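 also: 0% = DMSO plus EC80 beta-PEA response and 100% = DMSO alone without agonist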
#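 System: CHO RD-HGA16 cells bearing hTAAR1. Reagent: EC80 β-phenethylamine stimulus. Schedule: seeding 17-24 h prior, 75-min 37 °C, 30-min RT dye loading. Signal: Fluo-8 intracellular calcium dye fluorescence, real-time kinetic reads. Read-out: % inhibition from peak post-agonist over basal fluorescence ratio. Benchmarks: vehicle wells and EC80 agonist wells. Replicates: n of 1.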
# * = called active by the depositor; nt = not tested or not shown. Only some compounds are listed: those with a hit (about 2.3% of all), similar ones and a draw of the others.
SMILES,OXTR agonist,V1aR counter,TAAR1 agonist,OXTR potentiate,TAAR1 antag
CN(C)CCCN1C(=O)c2cccc3c(Br)ccc(c23)C1=O,-0.3,1.0,1.6,1.6,-16.1
O=C1C2C3c4ccccc4C(c4ccccc43)[C@@H]2C(=O)N1c1cccnc1 (some centres undefined),-0.3,1.7,9.1,-6.1,49.5*
CC(=O)NC(=S)Nc1ccc(NC(=S)NC(=O)c2cccs2)cc1,-0.2,0.6,-0.2,-1.5,-15.8
C[C@@H]1CN([C@@H](C)CO)C(=O)CCCn2cc(nn2)CO[C@H]1CN(C)C(=O)Nc1ccc(-c2cccs2)cc1,nt,nt,4.3,nt,-17.1
CCN1C(=O)c2cccc3c(S(=O)(=O)N(C(C)=O)c4ccc(OC(C)=O)cc4)ccc1c23,4.3,5.1,21.2,-10.8,49.0*
c1ccc(OC2CCCCC2N2CCOCC2)cc1 (centres undefined),nt,nt,0.6,nt,-14.0
O=C(NCc1ccc(OC(F)(F)F)cc1)c1cccc2c1C(=O)c1ccc(N3CCCC3)cc1S2(=O)=O,8.5,11.4,2.2,-8.3,2.6
COc1ccccc1N(CC(=O)NCCSCc1cccc(C)c1)S(=O)(=O)c1ccccc1,3.4,4.6,3.2,-15.3,80.0*
CN(c1ccccc1)S(=O)(=O)c1cccc(NC(=O)c2cccc(C#N)c2)c1,4.5,5.2,21.5,-11.9,66.0*
Cc1ccccc1CC1(CO)CCCN(C(=O)Cc2c(F)ccc(F)c2F)C1 (centres undefined),nt,nt,6.3,nt,7.5
Cc1cc(C)nc(SCc2ccc(C(=O)N/N=C/c3ccco3)cc2)n1,-0.4,-0.2,2.7,-8.8,3.7
CC(C)CNC(=O)COC(=O)c1ccc(F)cc1Cl,-1.2,0.7,2.8,-14.7,0.7
CC(C)(C)c1ccc(OCCC(=O)NCC(c2cccs2)N2CCOCC2)cc1 (centres undefined),0.7,2.6,1.6,-9.5,15.6
COc1cccc(CNC(=O)[C@H]2CCCN2C(=O)[C@H]2CCCN2C(=O)c2ccc(F)c(F)c2)c1,nt,nt,2.4,nt,-10.0
CN(C)c1ccc(C(C(=O)NCc2ccccc2)N(Cc2cccnc2)C(=O)c2snc(C(N)=O)c2N)cc1 (centres undefined),nt,nt,16.7,nt,56.2*
OC[C@@H]1CN(Cc2cccc3ccccc23)C[C@H](n2cnc3c(NCc4ccco4)ncnc32)O1,nt,nt,20.2,nt,65.5*
COc1ccccc1NC(=O)Cn1c(=O)n(CCc2c[nH]c3ccccc23)c(=O)c2cccnc21,-0.6,3.4,9.6,-10.2,56.6*
CCOC(=O)c1cccc(NC(=O)Nc2ccc3c(c2)C(=O)OC3)c1,0.8,0.4,1.6,2.3,-1.6
COc1ccc(-c2nn(-c3ccccc3)cc2/C=N/NC(=O)c2ccc(Br)o2)cc1,1.5,1.9,17.9,-14.3,61.0*
CCc1cccc(C)c1NC(=O)c1cc(-c2ccncc2)nc2ccccc12,nt,nt,9.1,nt,49.2*
Cc1cnc(NC(=O)CSc2ccc(Cl)cc2)s1,-1.4,0.7,9.5,-9.7,-10.5
O=C(Nc1ccccc1)Nc1ccc2snnc2c1,18.1,11.7,40.5*,-21.8,16.6
O=C(NCc1ccco1)c1cccc2c1C(=O)c1ccc(/C=C/c3ccccc3)cc1S2(=O)=O,3.1,2.9,13.5,-2.2,51.3*
C[C@H](CO)N1C[C@H](C)[C@@H](CN(C)C(=O)Nc2ccc(C(F)(F)F)cc2)OCc2cn(nn2)CCCC1=O,nt,nt,5.7,nt,-8.2
COc1ccc(NC(=O)CSc2nnc(-c3cccc(O)c3)o2)cc1,1.8,1.0,40.3*,-10.4,-12.1
Cc1nnsc1NC(=O)OCc1ccccc1Cl,17.2,7.1,41.0*,-27.1,4.6
O=C(COc1ccc(C(=O)c2ccc(F)cc2)cc1)Nc1cccc(S(=O)(=O)N2CCOCC2)c1,12.3,8.5,12.0,-10.9,61.7*
COc1ccc(N(CC(=O)NCC(C)C)S(=O)(=O)c2ccccc2)cc1,-0.6,-0.8,1.9,-5.8,17.4
